Assay results reported in ChEMBL document CHEMBL4689842, “EUbOPEN Chemogenomics Library wave 1” (2021).

Test system: Fibroblast
Assay: Multiplex assay against human fibroblast
Assay type: toxicity, cell-based
Method in brief: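 Live cells were stained at seeding with Hoechst33342, BioTracker Green Microtubule Cytoskeleton Dye, MitoTracker Red and Annexin V Alexa Fluor 680, then imaged on a CQ1 microscope at 37°C and 5% CO2 after compound addition. CellPathfinder machine-learning gating split cells into Hoechst high-intensity objects or normal cells. Normal cells were split into healthy, pyknosed or fragmented nuclei, and pyknosed cells into mitotic or apoptotic. Tubulin, mitochondrial-mass and membrane-permeability phenotypes are per cents of healthy-nucleus cells.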

[1] = 12 h, 1 µM, compound concentration 1 uM, replicate 1
[2] = 12 h, 1 µM, compound concentration 1 uM, replicate 2
[3] = 12 h, 10 µM, compound concentration 10 uM, replicate 1
[4] = 12 h, 10 µM, compound concentration 10 uM, replicate 2
[5] = 24 h, 1 µM, compound concentration 1 uM, replicate 1
[6] = 24 h, 1 µM, compound concentration 1 uM, replicate 2
[7] = 24 h, 10 µM, compound concentration 10 uM, replicate 1
[8] = 24 h, 10 µM, compound concentration 10 uM, replicate 2

Cc1nc(Nc2n[nH]c3c2CN(C(=O)N[C@H](CN(C)C)c2ccccc2)C3(C)C)c2sccc2n1 [PF-03758309]
Population Apoptotic (%) [1]: 82%
Population Fragmented Nuclei (%) [1]: 33%
Population Healthy Nuclei (%) [1]: 48%
Population Hoechst High Intensity Objects (%) [1]: 13%
Population Membrane Permeable-Phenotype (%) [1]: 6%
Population Mitochondria Different-Phenotype (%) [1]: 2%
Population Mitotic Cells (%) [1]: 17%
Population Normal (%) [1]: 86%
Population Pyknosed Nuclei (%) [1]: 18%
Population Tubulin-Different-Phenotype (%) [1]: 2%
Total Cell Count [1]: 216
Population Apoptotic (%) [2]: 60%
Population Fragmented Nuclei (%) [2]: 54%
Population Healthy Nuclei (%) [2]: 37%
Population Hoechst High Intensity Objects (%) [2]: 28%
Population Membrane Permeable-Phenotype (%) [2]: 0%
Population Mitochondria Different-Phenotype (%) [2]: 13%
Population Mitotic Cells (%) [2]: 40%
Population Normal (%) [2]: 71%
Population Pyknosed Nuclei (%) [2]: 8%
Population Tubulin-Different-Phenotype (%) [2]: 13%
Total Cell Count [2]: 83
Population Apoptotic (%) [3]: 62%
Population Fragmented Nuclei (%) [3]: 35%
Population Healthy Nuclei (%) [3]: 51%
Population Hoechst High Intensity Objects (%) [3]: 11%
Population Membrane Permeable-Phenotype (%) [3]: 9%
Population Mitochondria Different-Phenotype (%) [3]: 10%
Population Mitotic Cells (%) [3]: 37%
Population Normal (%) [3]: 88%
Population Pyknosed Nuclei (%) [3]: 12%
Population Tubulin-Different-Phenotype (%) [3]: 32%
Total Cell Count [3]: 240
Population Apoptotic (%) [4]: 40%
Population Fragmented Nuclei (%) [4]: 57%
Population Healthy Nuclei (%) [4]: 25%
Population Hoechst High Intensity Objects (%) [4]: 39%
Population Membrane Permeable-Phenotype (%) [4]: 0%
Population Mitochondria Different-Phenotype (%) [4]: 20%
Population Mitotic Cells (%) [4]: 60%
Population Normal (%) [4]: 60%
Population Pyknosed Nuclei (%) [4]: 16%
Population Tubulin-Different-Phenotype (%) [4]: 33%
Total Cell Count [4]: 98
Population Apoptotic (%) [5]: 70%
Population Fragmented Nuclei (%) [5]: 25%
Population Healthy Nuclei (%) [5]: 53%
Population Hoechst High Intensity Objects (%) [5]: 16%
Population Membrane Permeable-Phenotype (%) [5]: 7%
Population Mitochondria Different-Phenotype (%) [5]: 8%
Population Mitotic Cells (%) [5]: 29%
Population Normal (%) [5]: 83%
Population Pyknosed Nuclei (%) [5]: 20%
Population Tubulin-Different-Phenotype (%) [5]: 7%
Total Cell Count [5]: 181
Population Apoptotic (%) [6]: 75%
Population Fragmented Nuclei (%) [6]: 59%
Population Healthy Nuclei (%) [6]: 33%
Population Hoechst High Intensity Objects (%) [6]: 28%
Population Membrane Permeable-Phenotype (%) [6]: 0%
Population Mitochondria Different-Phenotype (%) [6]: 10%
Population Mitotic Cells (%) [6]: 25%
Population Normal (%) [6]: 71%
Population Pyknosed Nuclei (%) [6]: 6%
Population Tubulin-Different-Phenotype (%) [6]: 0%
Total Cell Count [6]: 82
Population Apoptotic (%) [7]: 67%
Population Fragmented Nuclei (%) [7]: 30%
Population Healthy Nuclei (%) [7]: 54%
Population Hoechst High Intensity Objects (%) [7]: 20%
Population Membrane Permeable-Phenotype (%) [7]: 15%
Population Mitochondria Different-Phenotype (%) [7]: 6%
Population Mitotic Cells (%) [7]: 32%
Population Normal (%) [7]: 79%
Population Pyknosed Nuclei (%) [7]: 15%
Population Tubulin-Different-Phenotype (%) [7]: 40%
Total Cell Count [7]: 254
Population Apoptotic (%) [8]: 100%
Population Fragmented Nuclei (%) [8]: 48%
Population Healthy Nuclei (%) [8]: 45%
Population Hoechst High Intensity Objects (%) [8]: 34%
Population Membrane Permeable-Phenotype (%) [8]: 11%
Population Mitochondria Different-Phenotype (%) [8]: 22%
Population Mitotic Cells (%) [8]: 0%
Population Normal (%) [8]: 65%
Population Pyknosed Nuclei (%) [8]: 6%
Population Tubulin-Different-Phenotype (%) [8]: 44%
Total Cell Count [8]: 92
